Data set [1] deals with Calcium/calmodulin-dependent protein kinase kinase 2 (Homo sapiens) (UniProt Q96RR4). In words: Inhibition of recombinant human N-terminal GST-tagged CAMKKbeta (1 to 541 residues) expressed in Escherichia coli assessed as remaining activity at 10 uM using DGEFLRTSCGSPNYAARRR as substrate incubated for 30 mins in presence of [gamma-33P]ATP by filter binding method relative to control. The method, boiled down:
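Robotic radiometric panel assay, 30 min at room temperature (21 °C), with 10 mM magnesium acetate. […] Compound at 1 or 10 µM. Residual activity expressed relative to compound-free control; triplicate average ± S.D.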

The target of data set [2] is Tyrosine-protein kinase Yes (Homo sapiens) (UniProt P07947). In words: Inhibition of recombinant human N-terminal His6-tagged YES1 (1 to 543 residues) expressed in baculovirus infected Sf21 cells assessed as remaining activity at 1 uM using Poly(Glu,Tyr) as substrate incubated for 30 mins in presence of [gamma-33P]ATP by filter binding assay relative to control. In short, it runs like this:
(§1)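 Radiometric panel assay run robotically at 21 °C for 30 min, linear in time and enzyme. […] Activity is expressed as percentage of the compound-omitted control, averaged from triplicates ± S.D.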

In data set [3] the target is Insulin-like growth factor 1 receptor (Homo sapiens) (UniProt P08069). In words: Inhibition of recombinant human N-terminal His6-tagged IGF1R (954 to 1367 residues) expressed in baculovirus infected Sf21 cells assessed as remaining activity at 1 uM using KKKSPGEYVNIEFG as substrate incubated for 30 mins in presence of [gamma-33P]ATP by filter binding method relative to control. In short, it runs like this: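 Radiometric kinase panel run robotically at room temperature (21 °C) for 30 min, linear in time and enzyme. […] Activity is expressed as percent of control without compound, from triplicate determinations ± S.D.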

Data set [4] addresses MAP/microtubule affinity-regulating kinase 3 (Homo sapiens) (UniProt P27448). In words: Inhibition of recombinant human N-terminal His6-tagged MARK3 (2 to 729 residues) expressed in baculovirus infected Sf21 cells assessed as remaining activity at 1 uM using CHKtide as substrate incubated for 30 mins in presence of [gamma-33P]ATP by filter binding method relative to control.

Data set [5] addresses Serine/threonine-protein kinase Nek2 (Homo sapiens) (UniProt P51955). In words: Inhibition of recombinant human N-terminal His6-tagged NEK2A (1 to 445 residues) expressed in baculovirus infected Sf21 cells assessed as remaining activity at 1 uM using RFRRSRRMI as substrate incubated for 30 mins in presence of [gamma-33P]ATP by filter binding method relative to control.
Data set [6] deals with Ephrin type-B receptor 3 (Homo sapiens) (UniProt P54753). In words: Inhibition of recombinant human N-terminal His6-tagged EPHB3 (561 to 998 residues) expressed in Escherichia coli assessed as remaining activity at 10 uM using Poly(Glu, Tyr) as substrate incubated for 30 mins in presence of [gamma-33P]ATP by filter binding method relative to control. The method, boiled down:
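Panel assays were run for 30 min at 21 °C, within the linear range for time and enzyme. […] Results are percent activity remaining relative to compound-free control, averaged from triplicate ± S.D.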

In data set [7] the target is Myosin light chain kinase (Homo sapiens) (UniProt Q32MK0). In words: Inhibition of MLCK (unknown origin) assessed as remaining activity at 10 uM relative to control. The method, boiled down:
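Profiling-centre panel assay performed robotically at 21 °C for 30 min, linear with time and enzyme. […] Values are percent of compound-free control activity, the mean of triplicates ± S.D.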

The target in data set [8] is Serine/threonine-protein kinase 26 (Homo sapiens) (UniProt Q9P289). In words: Inhibition of recombinant human N-terminal His6-tagged MST4 (1 to 416 residues) expressed in baculovirus infected Sf21 cells assessed as remaining activity at 10 uM using MBP as substrate incubated for 30 mins in presence of [gamma-33P]ATP by filter binding method relative to control.
Serine/threonine-protein kinase 26 (Homo sapiens), sequence (Q9P289 2-416 limits assumed): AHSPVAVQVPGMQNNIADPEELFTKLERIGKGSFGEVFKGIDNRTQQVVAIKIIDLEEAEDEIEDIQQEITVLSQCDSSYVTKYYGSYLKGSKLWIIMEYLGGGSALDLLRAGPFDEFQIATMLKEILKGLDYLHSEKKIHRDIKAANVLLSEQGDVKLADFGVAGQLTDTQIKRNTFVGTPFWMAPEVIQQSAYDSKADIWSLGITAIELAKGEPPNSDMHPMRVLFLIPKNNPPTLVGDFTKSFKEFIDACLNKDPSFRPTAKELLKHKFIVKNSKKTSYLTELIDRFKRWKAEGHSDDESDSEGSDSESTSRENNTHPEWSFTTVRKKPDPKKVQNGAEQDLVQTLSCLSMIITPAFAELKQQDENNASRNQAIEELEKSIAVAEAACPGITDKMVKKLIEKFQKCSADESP
For data set [9], the target named is Protein kinase C alpha type (Homo sapiens) (UniProt P17252). In words: Inhibition of recombinant human N-terminal His6-tagged PKCalpha (1 to 672 residues) expressed in baculovirus infected Sf21 cells assessed as remaining activity at 10 uM using Histone H1 as substrate incubated for 30 mins in presence of [gamma-33P]ATP by filter binding method relative to control.

The subject of data set [10] is Ribosomal protein S6 kinase beta-1 (Homo sapiens), P23443 [T412E]. In words: Inhibition of recombinant human His6-tagged S6K1 T412E mutant (1 to 421 residues) expressed in baculovirus infected Sf21 cells assessed as remaining activity at 10 uM using KKRNRTLTV as substrate incubated for 30 mins in presence of [gamma-33P]ATP by filter binding method relative to control. In short, it runs like this: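 Incubations ran robotically for 30 min at room temperature (21 °C) under linear conditions. Results are percent activity remaining versus controls without compound, as the mean of triplicates ± S.D.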

The target in data set [11] is Tyrosine-protein kinase Yes (Homo sapiens) (UniProt P07947). In words: Inhibition of recombinant human N-terminal His6-tagged YES1 (1 to 543 residues) expressed in baculovirus infected Sf21 cells assessed as remaining activity at 10 uM using Poly(Glu,Tyr) as substrate incubated for 30 mins in presence of [gamma-33P]ATP by filter binding assay relative to control. The method, boiled down:
as §1

Data set [12] concerns the target Mitogen-activated protein kinase; ERK1/ERK2 (Homo sapiens) (UniProt P27361+P28482). In words: Inhibition of ERK1/2 in serum starved/PMA-stimulated HEK293 cells assessed as reduction in RSK phosphorylation at T573 residues at 1 uM incubated for 30 mins by immunoblot analysis. Format: cell-based. For orientation: A western blot detects proteins with antibodies after separation by electrophoresis.

Another data set concerns MEF. In words: Induction of cell cycle arrest in mLST8 knockout MEF cells assessed as accumulation at S phase at 3 uM incubated for 1 to 3 days by propidium iodide staining based flow cytometric analysis (reference value: 59.7 +/- 0.49%). Format: toxicity. To be noted: mouse, time 1-3 day. For orientation: A flow cytometer gives signals particle by particle.
Data set [13] concerns the target T1, mTORC1 (Homo sapiens) (UniProt P42345+Q8N122+Q9BVC4). Conditions: HEK293, dose 30-1000 nM, time 30.0 min.
The target in data set [14] is T2, mTORC2 (Homo sapiens) (UniProt P42345+Q6R327+Q9BVC4+Q9BPZ7). To be noted: HEK293, dose 100-1000 nM, time 12-48 hrs.
Data set [15] has as its target T2, mTORC2 (Homo sapiens). To be noted: HEK293, dose 30-1000 nM, time 30.0 min.
Data set [16] addresses T1, mTORC1 (Homo sapiens). Conditions: HEK293, dose 30-1000 nM, time 30.0 min. The source holds these as a separate data set.
For data set [17], the target named is T2, mTORC2 (Homo sapiens). Conditions: HEK293, dose 30-1000 nM, time 30.0 min. The source holds these as a separate data set.

Active and inactive are the calls of the source. No cut-off for these calls is given here.

Tyrosine-protein kinase Yes (Homo sapiens), sequence (P07947 2-543 limits assumed): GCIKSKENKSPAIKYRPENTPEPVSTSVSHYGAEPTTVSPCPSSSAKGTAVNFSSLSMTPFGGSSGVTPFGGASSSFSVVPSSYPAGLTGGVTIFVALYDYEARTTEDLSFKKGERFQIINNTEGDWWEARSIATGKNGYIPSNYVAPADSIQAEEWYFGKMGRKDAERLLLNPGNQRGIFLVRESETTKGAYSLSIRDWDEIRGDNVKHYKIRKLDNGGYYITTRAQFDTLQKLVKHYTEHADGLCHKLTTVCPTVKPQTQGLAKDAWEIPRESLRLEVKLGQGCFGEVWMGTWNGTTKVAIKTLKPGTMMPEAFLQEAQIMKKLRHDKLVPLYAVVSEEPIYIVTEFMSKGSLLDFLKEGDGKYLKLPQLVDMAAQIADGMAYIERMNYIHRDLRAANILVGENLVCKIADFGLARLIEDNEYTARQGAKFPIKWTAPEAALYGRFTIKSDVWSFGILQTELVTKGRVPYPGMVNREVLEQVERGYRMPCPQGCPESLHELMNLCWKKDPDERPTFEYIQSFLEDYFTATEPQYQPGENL
Mitogen-activated protein kinase; ERK1/ERK2 (Homo sapiens), sequence (P27361 whole entry, looked up): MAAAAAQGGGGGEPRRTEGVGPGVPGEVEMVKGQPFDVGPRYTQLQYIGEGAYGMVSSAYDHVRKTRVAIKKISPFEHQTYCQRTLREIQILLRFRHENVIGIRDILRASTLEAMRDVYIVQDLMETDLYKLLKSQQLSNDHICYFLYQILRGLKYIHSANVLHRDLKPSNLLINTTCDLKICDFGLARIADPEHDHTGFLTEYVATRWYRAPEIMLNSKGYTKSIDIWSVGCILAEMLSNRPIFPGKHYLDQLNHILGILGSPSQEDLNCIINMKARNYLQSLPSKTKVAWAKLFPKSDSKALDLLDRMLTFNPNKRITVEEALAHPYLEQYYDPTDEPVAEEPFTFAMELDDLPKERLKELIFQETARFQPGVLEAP
Mitogen-activated protein kinase; ERK1/ERK2 (Homo sapiens), sequence (P28482 whole entry, looked up): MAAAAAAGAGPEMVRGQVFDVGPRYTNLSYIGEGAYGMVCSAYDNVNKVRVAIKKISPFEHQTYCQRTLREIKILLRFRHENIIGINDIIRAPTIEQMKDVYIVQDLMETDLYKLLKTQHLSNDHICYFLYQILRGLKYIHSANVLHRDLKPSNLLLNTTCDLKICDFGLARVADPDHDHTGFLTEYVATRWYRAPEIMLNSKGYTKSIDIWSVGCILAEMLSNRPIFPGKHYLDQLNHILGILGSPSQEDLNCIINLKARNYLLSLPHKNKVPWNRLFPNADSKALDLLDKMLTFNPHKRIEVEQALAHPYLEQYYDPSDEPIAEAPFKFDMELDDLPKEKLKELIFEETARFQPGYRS
MAP/microtubule affinity-regulating kinase 3 (Homo sapiens), sequence (P27448 whole entry, looked up, the tested form may be a part): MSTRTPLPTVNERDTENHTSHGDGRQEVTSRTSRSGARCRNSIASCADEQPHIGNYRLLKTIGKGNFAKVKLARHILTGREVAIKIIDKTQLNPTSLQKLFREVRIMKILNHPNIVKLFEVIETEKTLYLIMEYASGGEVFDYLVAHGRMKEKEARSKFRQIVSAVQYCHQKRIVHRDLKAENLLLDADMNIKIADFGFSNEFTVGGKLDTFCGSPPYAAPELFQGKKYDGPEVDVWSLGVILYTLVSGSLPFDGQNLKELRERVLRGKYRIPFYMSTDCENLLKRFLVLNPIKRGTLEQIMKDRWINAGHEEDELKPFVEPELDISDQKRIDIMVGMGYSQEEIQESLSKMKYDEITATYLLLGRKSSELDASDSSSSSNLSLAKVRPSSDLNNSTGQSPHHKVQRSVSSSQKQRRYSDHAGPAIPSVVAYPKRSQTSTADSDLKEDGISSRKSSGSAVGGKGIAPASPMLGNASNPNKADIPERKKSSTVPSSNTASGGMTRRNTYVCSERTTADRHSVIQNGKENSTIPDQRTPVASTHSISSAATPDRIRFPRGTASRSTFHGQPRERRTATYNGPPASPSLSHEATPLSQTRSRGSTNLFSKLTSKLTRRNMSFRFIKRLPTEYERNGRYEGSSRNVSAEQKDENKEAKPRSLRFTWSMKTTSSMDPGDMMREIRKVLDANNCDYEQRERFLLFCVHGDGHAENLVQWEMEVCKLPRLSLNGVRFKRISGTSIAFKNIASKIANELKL
Myosin light chain kinase (Homo sapiens), sequence (Q32MK0 whole entry): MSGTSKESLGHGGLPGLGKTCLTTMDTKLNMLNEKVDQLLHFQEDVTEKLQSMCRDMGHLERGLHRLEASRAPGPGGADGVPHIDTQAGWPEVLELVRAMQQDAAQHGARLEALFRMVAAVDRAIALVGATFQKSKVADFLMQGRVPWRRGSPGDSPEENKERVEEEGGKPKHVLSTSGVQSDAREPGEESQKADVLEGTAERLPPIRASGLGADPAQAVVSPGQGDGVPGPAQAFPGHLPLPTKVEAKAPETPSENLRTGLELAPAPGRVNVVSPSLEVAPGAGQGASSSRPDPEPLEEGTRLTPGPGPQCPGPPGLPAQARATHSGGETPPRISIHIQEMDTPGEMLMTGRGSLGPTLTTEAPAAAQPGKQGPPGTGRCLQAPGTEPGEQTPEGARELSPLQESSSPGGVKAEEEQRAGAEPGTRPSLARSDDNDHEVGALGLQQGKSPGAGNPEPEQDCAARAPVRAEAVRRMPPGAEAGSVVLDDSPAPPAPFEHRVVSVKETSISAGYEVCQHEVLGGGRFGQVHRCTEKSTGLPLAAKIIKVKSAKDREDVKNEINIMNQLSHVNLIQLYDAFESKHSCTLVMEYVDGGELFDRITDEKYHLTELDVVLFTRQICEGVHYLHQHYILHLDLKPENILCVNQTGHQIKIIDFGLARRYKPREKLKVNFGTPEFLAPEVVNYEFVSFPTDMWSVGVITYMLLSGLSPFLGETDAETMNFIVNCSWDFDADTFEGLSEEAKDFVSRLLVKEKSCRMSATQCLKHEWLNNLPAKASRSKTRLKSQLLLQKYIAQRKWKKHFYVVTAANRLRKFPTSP
Ribosomal protein S6 kinase beta-1 (Homo sapiens), P23443 [T412E], sequence (P23443 whole entry T412E, looked up, the tested form may be a part): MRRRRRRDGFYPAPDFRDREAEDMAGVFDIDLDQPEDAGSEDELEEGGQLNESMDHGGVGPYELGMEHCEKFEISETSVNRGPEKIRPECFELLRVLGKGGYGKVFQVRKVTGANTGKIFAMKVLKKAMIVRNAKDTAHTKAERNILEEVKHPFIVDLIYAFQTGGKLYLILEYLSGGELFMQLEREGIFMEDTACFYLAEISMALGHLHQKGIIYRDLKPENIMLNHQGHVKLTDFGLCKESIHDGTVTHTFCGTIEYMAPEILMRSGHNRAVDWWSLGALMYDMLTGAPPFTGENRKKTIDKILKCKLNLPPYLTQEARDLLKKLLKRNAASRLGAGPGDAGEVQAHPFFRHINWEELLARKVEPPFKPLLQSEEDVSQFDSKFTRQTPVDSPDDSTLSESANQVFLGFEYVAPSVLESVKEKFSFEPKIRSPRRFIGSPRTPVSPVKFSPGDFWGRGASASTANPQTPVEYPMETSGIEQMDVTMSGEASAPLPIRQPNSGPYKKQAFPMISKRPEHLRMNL
Calcium/calmodulin-dependent protein kinase kinase 2 (Homo sapiens), sequence (Q96RR4 2-588 limits assumed): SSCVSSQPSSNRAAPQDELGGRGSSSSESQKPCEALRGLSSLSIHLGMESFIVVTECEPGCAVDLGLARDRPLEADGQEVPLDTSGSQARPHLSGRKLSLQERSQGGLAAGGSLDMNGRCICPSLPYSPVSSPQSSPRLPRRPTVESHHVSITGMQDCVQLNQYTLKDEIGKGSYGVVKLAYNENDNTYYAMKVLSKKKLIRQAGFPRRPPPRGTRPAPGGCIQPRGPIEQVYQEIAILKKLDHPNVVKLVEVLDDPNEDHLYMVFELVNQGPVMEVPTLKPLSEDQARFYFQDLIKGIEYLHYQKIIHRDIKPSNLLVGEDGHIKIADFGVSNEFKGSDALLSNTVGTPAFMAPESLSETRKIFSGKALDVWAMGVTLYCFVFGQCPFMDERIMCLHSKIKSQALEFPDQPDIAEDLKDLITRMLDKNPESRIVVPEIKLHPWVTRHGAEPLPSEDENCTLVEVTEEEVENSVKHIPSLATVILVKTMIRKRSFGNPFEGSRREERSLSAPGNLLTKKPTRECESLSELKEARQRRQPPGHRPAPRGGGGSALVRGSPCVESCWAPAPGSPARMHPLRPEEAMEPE
Serine/threonine-protein kinase Nek2 (Homo sapiens), sequence (P51955 whole entry, the tested form may be a part): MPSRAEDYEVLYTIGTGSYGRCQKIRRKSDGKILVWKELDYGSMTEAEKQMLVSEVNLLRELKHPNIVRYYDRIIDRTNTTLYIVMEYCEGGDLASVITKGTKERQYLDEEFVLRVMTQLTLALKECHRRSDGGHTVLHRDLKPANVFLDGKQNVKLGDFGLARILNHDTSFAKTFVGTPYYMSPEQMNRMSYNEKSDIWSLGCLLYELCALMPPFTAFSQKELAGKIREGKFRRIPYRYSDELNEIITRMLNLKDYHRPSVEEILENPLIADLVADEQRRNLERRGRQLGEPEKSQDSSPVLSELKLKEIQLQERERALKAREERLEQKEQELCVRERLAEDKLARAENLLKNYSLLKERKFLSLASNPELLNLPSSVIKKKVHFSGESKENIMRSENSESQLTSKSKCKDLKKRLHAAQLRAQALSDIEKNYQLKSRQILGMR

Consider `COc1ccc(-c2ccc3c(N4CCOCC4)nc(N4C[C@@H](C)O[C@@H](C)C4)nc3n2)cc1CO` [Ku-0063794], for which the Activity in [1] was determined as 94%; in [2], 94%; in data set [3], 117%; in data set [4] it was 93%; in data set [5], 92%; in [6], 78%. The Activity in [7] was found to be 104%; in data set [8] it was 86%; in [9] it was 86%; in data set [10] it was 98%; in [11] it was 90%; in the data set with MEF, 36.5%. In addition, in [12], the inhibition entry was “inactive”. Further, the inhibition result at mTORC1 (Homo sapiens) [13], at mTORC2 (Homo sapiens) [15], at mTORC1 (Homo sapiens) [16] and at mTORC2 (Homo sapiens) [17] was “Dose-Dependent Effect” in each case. Moreover, the inhibition entry on mTORC2 (Homo sapiens) [14] was “Active”.
